We go through ten molecules from ChEMBL document CHEMBL1134470, “Synthesis, photophysical properties, tumor uptake, and preliminary in vivo photosensitizing efficacy of a homologous series of 3-(1'-alkyloxy)ethyl-3-devinylpurpurin-18-N-alkylimides with variable lipophilicity” (J Med Chem, 2001).

Tested on in one data set: not listed separately
Nature of the data set: Tumor and skin uptake ratio of the compound. Format: functional.
Conditions: not given
A digest of the protocol:
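C3H mice bearing RIF tumors, anesthetized with ketamine xylazine ip; photosensitizer given iv at 5.0 µmol/kg. Uptake measured by in vivo reflectance spectroscopy: light scattered by tissue recorded before and after injection, and drug absorption taken as the postinjection/preinjection spectral ratio. Tumor versus skin uptake compared at 24 h postinjection.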
Take `CCCCCCCCCCCCN1C(=O)c2c3nc(cc4nc(cc5[nH]c(cc6[nH]c2c(c6C)C1=O)c(CC)c5C)C(C(C)OCCCCCC)=C4C)[C@@H](C)[C@@H]3CCC(=O)OC` (some centres not stated): the Ratio came out at 2.39.

Turning to `CCCCCCCCCCCCN1C(=O)c2c3nc(cc4nc(cc5[nH]c(cc6[nH]c2c(c6C)C1=O)c(CC)c5C)C(C(C)OC)=C4C)[C@@H](C)[C@@H]3CCC(=O)OC` (some centres not stated), the Ratio was found to be 2.67.

`CCc1c(C)c2cc3[nH]c(cc4nc(c5c6nc(cc1[nH]2)C(C)=C6C(=O)N(C)C5=O)[C@@H](CCC(=O)OC)[C@@H]4C)c(C)c3C(C)OC` (some centres not stated): the Ratio amounted to 2.87.

Regarding `CCCCCCCCCCOC(C)C1=C(C)c2cc3nc(c4c5[nH]c(cc6[nH]c(cc1n2)c(C)c6CC)c(C)c5C(=O)N(CCCCCCCCCC)C4=O)[C@@H](CCC(=O)OC)[C@@H]3C` (some centres not stated), the Ratio is 3.21.

Consider `CCCCCCOC(C)C1=C(C)c2cc3nc(c4c5[nH]c(cc6[nH]c(cc1n2)c(C)c6CC)c(C)c5C(=O)N(C)C4=O)[C@@H](CCC(=O)OC)[C@@H]3C` (some centres not stated), for which the Ratio was 3.61.

For `CCCCCCOC(C)C1=C(C)c2cc3nc(c4c5[nH]c(cc6[nH]c(cc1n2)c(C)c6CC)c(C)c5C(=O)N(CCCCCC)C4=O)[C@@H](CCC(=O)OC)[C@@H]3C` (some centres not stated), the Ratio is 3.17.

With `CCCCCCN1C(=O)c2c3nc(cc4nc(cc5[nH]c(cc6[nH]c2c(c6C)C1=O)c(CC)c5C)C(C(C)OCCC)=C4C)[C@@H](C)[C@@H]3CCC(=O)OC` (some centres not stated), the Ratio came to 2.19.

Take `CCCCCCOC(C)C1=C(C)c2cc3nc(c4c5[nH]c(cc6[nH]c(cc1n2)c(C)c6CC)c(C)c5C(=O)N(CCC)C4=O)[C@@H](CCC(=O)OC)[C@@H]3C` (some centres not stated): the Ratio was found to be 3.34.

For `CCCCCCCOC(C)C1=C(C)c2cc3nc(c4c5[nH]c(cc6[nH]c(cc1n2)c(C)c6CC)c(C)c5C(=O)N(CCCCCC)C4=O)[C@@H](CCC(=O)OC)[C@@H]3C` (some centres not stated), the Ratio came to 3.15.

As to `CCCCCCCN1C(=O)c2c3nc(cc4nc(cc5[nH]c(cc6[nH]c2c(c6C)C1=O)c(CC)c5C)C(C(C)OCCCCCC)=C4C)[C@@H](C)[C@@H]3CCC(=O)OC` (some centres not stated), the Ratio is 2.73.

Another data set concerns Mus musculus. The experiment in a line: Skin uptake in C3H mice bearing RIF tumors, determined by in vivo reflectance spectroscopy following 5.0 umol/kg administration. Format: functional.
Conditions: not given
The method, boiled down: (§1)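 Photosensitizer given iv at 5.0 µmol/kg to C3H mice bearing RIF tumors, anesthetized with ketamine xylazine ip. Scattered-light spectrum from tissue was recorded before and after injection. The in vivo drug absorption was taken as the ratio of post- to pre-injection spectra. Tumor and skin were compared at 24 h postinjection.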
For the molecule `CCCCCCCCCCCCN1C(=O)c2c3nc(cc4nc(cc5[nH]c(cc6[nH]c2c(c6C)C1=O)c(CC)c5C)C(C(C)OCCCCCC)=C4C)[C@@H](C)[C@@H]3CCC(=O)OC` (some centres not stated), the Skin uptake stood at 2 µM.

Molecule `CCCCCCCCCCCCN1C(=O)c2c3nc(cc4nc(cc5[nH]c(cc6[nH]c2c(c6C)C1=O)c(CC)c5C)C(C(C)OC)=C4C)[C@@H](C)[C@@H]3CCC(=O)OC` (some centres not stated) came in with a Skin uptake of 5.8 µM.

`CCc1c(C)c2cc3[nH]c(cc4nc(c5c6nc(cc1[nH]2)C(C)=C6C(=O)N(C)C5=O)[C@@H](CCC(=O)OC)[C@@H]4C)c(C)c3C(C)OC` (some centres not stated): the Skin uptake was found to be 0.1 µM.

`CCCCCCCCCCOC(C)C1=C(C)c2cc3nc(c4c5[nH]c(cc6[nH]c(cc1n2)c(C)c6CC)c(C)c5C(=O)N(CCCCCCCCCC)C4=O)[C@@H](CCC(=O)OC)[C@@H]3C` (some centres not stated) displayed a Skin uptake of 1.73 µM.

In the case of `CCCCCCOC(C)C1=C(C)c2cc3nc(c4c5[nH]c(cc6[nH]c(cc1n2)c(C)c6CC)c(C)c5C(=O)N(C)C4=O)[C@@H](CCC(=O)OC)[C@@H]3C` (some centres not stated), the Skin uptake worked out at 1.78 µM.

Molecule `CCCCCCOC(C)C1=C(C)c2cc3nc(c4c5[nH]c(cc6[nH]c(cc1n2)c(C)c6CC)c(C)c5C(=O)N(CCCCCC)C4=O)[C@@H](CCC(=O)OC)[C@@H]3C` (some centres not stated) returned a Skin uptake of 2.3 µM.

`CCCCCCN1C(=O)c2c3nc(cc4nc(cc5[nH]c(cc6[nH]c2c(c6C)C1=O)c(CC)c5C)C(C(C)OCCC)=C4C)[C@@H](C)[C@@H]3CCC(=O)OC` (some centres not stated): the Skin uptake amounted to 6.29 µM.

The molecule `CCCCCCOC(C)C1=C(C)c2cc3nc(c4c5[nH]c(cc6[nH]c(cc1n2)c(C)c6CC)c(C)c5C(=O)N(CCC)C4=O)[C@@H](CCC(=O)OC)[C@@H]3C` (some centres not stated) showed a Skin uptake of 1.48 µM.

Regarding `CCCCCCCOC(C)C1=C(C)c2cc3nc(c4c5[nH]c(cc6[nH]c(cc1n2)c(C)c6CC)c(C)c5C(=O)N(CCCCCC)C4=O)[C@@H](CCC(=O)OC)[C@@H]3C` (some centres not stated), the Skin uptake stood at 2.6 µM.

In turn, `CCCCCCCN1C(=O)c2c3nc(cc4nc(cc5[nH]c(cc6[nH]c2c(c6C)C1=O)c(CC)c5C)C(C(C)OCCCCCC)=C4C)[C@@H](C)[C@@H]3CCC(=O)OC` (some centres not stated) gave a Skin uptake of 2.95 µM.

The subject of a further data set is Mus musculus. Nature of the data set: Tumor uptake in C3H mice bearing RIF tumors, determined by in vivo reflectance spectroscopy following 5.0 umol/kg administration. The format is functional.
Conditions: not given
The method, boiled down: as §1
Regarding `CCCCCCCCCCCCN1C(=O)c2c3nc(cc4nc(cc5[nH]c(cc6[nH]c2c(c6C)C1=O)c(CC)c5C)C(C(C)OCCCCCC)=C4C)[C@@H](C)[C@@H]3CCC(=O)OC` (some centres not stated), the Tumor uptake is 4.77 µM.

Molecule `CCCCCCCCCCCCN1C(=O)c2c3nc(cc4nc(cc5[nH]c(cc6[nH]c2c(c6C)C1=O)c(CC)c5C)C(C(C)OC)=C4C)[C@@H](C)[C@@H]3CCC(=O)OC` (some centres not stated) displayed a Tumor uptake of 15.48 µM.

Consider `CCc1c(C)c2cc3[nH]c(cc4nc(c5c6nc(cc1[nH]2)C(C)=C6C(=O)N(C)C5=O)[C@@H](CCC(=O)OC)[C@@H]4C)c(C)c3C(C)OC` (some centres not stated), for which the Tumor uptake stood at 0.3 µM.

`CCCCCCCCCCOC(C)C1=C(C)c2cc3nc(c4c5[nH]c(cc6[nH]c(cc1n2)c(C)c6CC)c(C)c5C(=O)N(CCCCCCCCCC)C4=O)[C@@H](CCC(=O)OC)[C@@H]3C` (some centres not stated) returned a Tumor uptake of 5.56 µM.

Take `CCCCCCOC(C)C1=C(C)c2cc3nc(c4c5[nH]c(cc6[nH]c(cc1n2)c(C)c6CC)c(C)c5C(=O)N(C)C4=O)[C@@H](CCC(=O)OC)[C@@H]3C` (some centres not stated): the Tumor uptake is 6.42 µM.

`CCCCCCOC(C)C1=C(C)c2cc3nc(c4c5[nH]c(cc6[nH]c(cc1n2)c(C)c6CC)c(C)c5C(=O)N(CCCCCC)C4=O)[C@@H](CCC(=O)OC)[C@@H]3C` (some centres not stated): the Tumor uptake stood at 7.3 µM.

Take `CCCCCCN1C(=O)c2c3nc(cc4nc(cc5[nH]c(cc6[nH]c2c(c6C)C1=O)c(CC)c5C)C(C(C)OCCC)=C4C)[C@@H](C)[C@@H]3CCC(=O)OC` (some centres not stated): the Tumor uptake was 13.8 µM.

Consider `CCCCCCOC(C)C1=C(C)c2cc3nc(c4c5[nH]c(cc6[nH]c(cc1n2)c(C)c6CC)c(C)c5C(=O)N(CCC)C4=O)[C@@H](CCC(=O)OC)[C@@H]3C` (some centres not stated), for which the Tumor uptake worked out at 4.95 µM.

As for `CCCCCCCOC(C)C1=C(C)c2cc3nc(c4c5[nH]c(cc6[nH]c(cc1n2)c(C)c6CC)c(C)c5C(=O)N(CCCCCC)C4=O)[C@@H](CCC(=O)OC)[C@@H]3C` (some centres not stated), the Tumor uptake was 8.2 µM.

Take `CCCCCCCN1C(=O)c2c3nc(cc4nc(cc5[nH]c(cc6[nH]c2c(c6C)C1=O)c(CC)c5C)C(C(C)OCCCCCC)=C4C)[C@@H](C)[C@@H]3CCC(=O)OC` (some centres not stated): the Tumor uptake turned out to be 8.04 µM.

Tested on in the next data set: not listed separately
The experiment in a line: Partition coefficient (logP). Format: physicochemical. The settings on record: octanol/water.
Turning to `CCCCCCCCCCCCN1C(=O)c2c3nc(cc4nc(cc5[nH]c(cc6[nH]c2c(c6C)C1=O)c(CC)c5C)C(C(C)OC)=C4C)[C@@H](C)[C@@H]3CCC(=O)OC` (some centres not stated), the logP (as a rule, the decadic logarithm of the partition coefficient of the neutral form, usually between octanol and water) is recorded as 10.88.

The molecule `CCCCCCOC(C)C1=C(C)c2cc3nc(c4c5[nH]c(cc6[nH]c(cc1n2)c(C)c6CC)c(C)c5C(=O)N(CCCCCC)C4=O)[C@@H](CCC(=O)OC)[C@@H]3C` (some centres not stated) registered a logP of 10.32.

As to `CCCCCCCN1C(=O)c2c3nc(cc4nc(cc5[nH]c(cc6[nH]c2c(c6C)C1=O)c(CC)c5C)C(C(C)OCCCCCC)=C4C)[C@@H](C)[C@@H]3CCC(=O)OC` (some centres not stated), the lipophilicity (logP) is listed as 10.83.

The data set is the same for the next values; noted with them: octanol/water; read-out: logP.
As for `CCc1c(C)c2cc3[nH]c(cc4nc(c5c6nc(cc1[nH]2)C(C)=C6C(=O)N(C)C5=O)[C@@H](CCC(=O)OC)[C@@H]4C)c(C)c3C(C)OC` (some centres not stated), the logP was found to be 5.32.

On to `CCCCCCOC(C)C1=C(C)c2cc3nc(c4c5[nH]c(cc6[nH]c(cc1n2)c(C)c6CC)c(C)c5C(=O)N(C)C4=O)[C@@H](CCC(=O)OC)[C@@H]3C` (some centres not stated), for which the logP was 7.67.

As to `CCCCCCN1C(=O)c2c3nc(cc4nc(cc5[nH]c(cc6[nH]c2c(c6C)C1=O)c(CC)c5C)C(C(C)OCCC)=C4C)[C@@H](C)[C@@H]3CCC(=O)OC` (some centres not stated), the logP amounted to 8.79.

On to `CCCCCCOC(C)C1=C(C)c2cc3nc(c4c5[nH]c(cc6[nH]c(cc1n2)c(C)c6CC)c(C)c5C(=O)N(CCC)C4=O)[C@@H](CCC(=O)OC)[C@@H]3C` (some centres not stated), for which the logP was determined as 8.79.
